# According to ChEMBL document CHEMBL5303300, “EUbOPEN Chemogenomics Library - Multiplex” (2023):
# Values joined by “and” are separate entries in the source; they are usually repeats but may differ in a detail not shown here. Identical values can stand only once.
# Tested on: Fibroblast
# Test: Multiplex assay against human fibroblast
# Assay type: toxicity, cell-based
# Conditions: number of replicates 2
# In short: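 Live cells were stained at seeding with Hoechst33342, BioTracker Green Microtubule Cytoskeleton Dye, MitoTracker Red and Annexin V Alexa Fluor 680. Following compound addition, they were imaged on a CQ1 microscope at 37°C and 5% CO2 and gated by CellPathfinder machine learning into Hoechst high-intensity objects or normal cells, with normal cells split into healthy, pyknosed or fragmented nuclei and pyknosed cells into mitotic or apoptotic. Tubulin, mitochondrial-mass and membrane-permeability phenotypes are per cents of healthy-nucleus cells.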
# [1] = 12 h, 1 µM, compound concentration 1 uM
# [2] = 12 h, 10 µM, compound concentration 10 uM
# [3] = 24 h, 1 µM, compound concentration 1 uM
# [4] = 24 h, 10 µM, compound concentration 10 uM
# [5] = 48 h, 1 µM, compound concentration 1 uM
# [6] = 48 h, 10 µM, compound concentration 10 uM
structure (smiles),measurement,setting,value
Cc1ccc(C(=O)Nc2cc(N3CCN(C)CC3)cc(C(F)(F)F)c2)cc1-n1cc(-c2cnn(C)c2C)nn1.Cl,Population Apoptotic (%),[1],40% and 42%
same,Population Fragmented Nuclei (%),[1],6% and 16%
same,Population Healthy Nuclei (%),[1],48% and 59%
same,Population Hoechst High Intensity Objects (%),[1],0%
same,Population Membrane Permeable-Phenotype (%),[1],20% and 12%
same,Population Mitochondria Different-Phenotype (%),[1],2%
same,Population Mitotic Cells (%),[1],59% and 57%
same,Population Normal (%),[1],100%
same,Population Pyknosed Nuclei (%),[1],44% and 24%
same,Population Tubulin-Different-Phenotype (%),[1],35% and 32%
same,Total Cell Count,[1],165 and 172
same,Population Apoptotic (%),[2],61% and 35%
same,Population Fragmented Nuclei (%),[2],17% and 18%
same,Population Healthy Nuclei (%),[2],51% and 62%
same,Population Hoechst High Intensity Objects (%),[2],0% and 1%
same,Population Membrane Permeable-Phenotype (%),[2],12% and 11%
same,Population Mitochondria Different-Phenotype (%),[2],4% and 7%
same,Population Mitotic Cells (%),[2],38% and 64%
same,Population Normal (%),[2],99% and 98%
same,Population Pyknosed Nuclei (%),[2],30% and 19%
same,Population Tubulin-Different-Phenotype (%),[2],85% and 70%
same,Total Cell Count,[2],198 and 294
same,Population Apoptotic (%),[3],65% and 41%
same,Population Fragmented Nuclei (%),[3],10% and 17%
same,Population Healthy Nuclei (%),[3],46% and 59%
same,Population Hoechst High Intensity Objects (%),[3],0%
same,Population Membrane Permeable-Phenotype (%),[3],7% and 4%
same,Population Mitochondria Different-Phenotype (%),[3],7%
same,Population Mitotic Cells (%),[3],34% and 58%
same,Population Normal (%),[3],99% and 100%
same,Population Pyknosed Nuclei (%),[3],42% and 23%
same,Population Tubulin-Different-Phenotype (%),[3],36% and 35%
same,Total Cell Count,[3],150 and 176
same,Population Apoptotic (%),[4],68% and 63%
same,Population Fragmented Nuclei (%),[4],16% and 17%
same,Population Healthy Nuclei (%),[4],57% and 59%
same,Population Hoechst High Intensity Objects (%),[4],0% and 1%
same,Population Membrane Permeable-Phenotype (%),[4],7% and 5%
same,Population Mitochondria Different-Phenotype (%),[4],12% and 15%
same,Population Mitotic Cells (%),[4],31% and 36%
same,Population Normal (%),[4],99% and 98%
same,Population Pyknosed Nuclei (%),[4],25% and 23%
same,Population Tubulin-Different-Phenotype (%),[4],76% and 58%
same,Total Cell Count,[4],261 and 279
same,Population Apoptotic (%),[5],76% and 68%
same,Population Fragmented Nuclei (%),[5],15% and 18%
same,Population Healthy Nuclei (%),[5],49% and 66%
same,Population Hoechst High Intensity Objects (%),[5],0% and 1%
same,Population Membrane Permeable-Phenotype (%),[5],2%
same,Population Mitochondria Different-Phenotype (%),[5],5%
same,Population Mitotic Cells (%),[5],23% and 32%
same,Population Normal (%),[5],100% and 98%
same,Population Pyknosed Nuclei (%),[5],34% and 15%
same,Population Tubulin-Different-Phenotype (%),[5],32% and 19%
same,Total Cell Count,[5],161 and 167
same,Population Apoptotic (%),[6],84% and 82%
same,Population Fragmented Nuclei (%),[6],19%
same,Population Healthy Nuclei (%),[6],59% and 63%
same,Population Hoechst High Intensity Objects (%),[6],3% and 4%
same,Population Membrane Permeable-Phenotype (%),[6],5% and 6%
same,Population Mitochondria Different-Phenotype (%),[6],10%
same,Population Mitotic Cells (%),[6],15% and 17%
same,Population Normal (%),[6],96% and 95%
same,Population Pyknosed Nuclei (%),[6],21% and 17%
same,Population Tubulin-Different-Phenotype (%),[6],68% and 54%
same,Total Cell Count,[6],226 and 303
